For test [1], the system named is MCF7. The test is described as follows: Cytotoxicity against human MCF7 cells after 48 hrs by MTT assay. The class given is functional, cell-based. As to conditions: MCF7, 48 h. Summed up:
(§1)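 MTT assay: […] were plated in DMEM with 10% FBS and incubated for 24 h at 37 °C under CO2. Compounds diluted in culture medium were added alongside a vehicle control for 48 h. MTT (10 µl of a 5 mg/ml stock) was added for a further 4 h. The supernatant was then removed, the formazan dissolved in DMSO, and absorbance read at 540 nm. IC50 was derived.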
For orientation: Tetrazolium dyes change colour on reduction, which living cells bring about.

Test [2] concerns DU-145. Description: Cytotoxicity against human DU145 cells after 48 hrs by MTT assay. As to conditions: DU-145, 48 h. The class given is functional, cell-based. Summed up:
as §1

Test [3] has as its system HeLa. The test is described as follows: Cytotoxicity against human HeLa cells after 48 hrs by MTT assay. It is filed as functional, cell-based. The essentials:
as §1

For test [4], the system named is ACHN. Description: Cytotoxicity against human ACHN cells after 48 hrs by MTT assay. The class given is functional, cell-based. The essentials:
as §1

Test [5] relates to A549. The test is described as follows: Cytotoxicity against human A549 cells after 48 hrs by MTT assay. The class given is functional, cell-based. To be noted: A549, 48 h. Summed up:
as §1

The subject of test [6] is A549. The test is described as follows: Induction of apoptosis in human A549 cells assessed as activation of caspase-3 at 2 uM after 48 hrs by ELISA relative to control. It is filed as functional. Summed up:
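A549 lung cancer cells exposed to 1 and 2 µM compound for 48 h, with roscovitine as positive control. Pellets lysed for 15 min, and supernatant caspase-3 activity read by a commercial colorimetric kit relative to untreated control. Values are mean ± SD of two experiments run in triplicate.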
On the technique in general: In an ELISA, binding on a coated surface is turned into a signal by an enzyme label.

Test [7] relates to A549. Description: Cell cycle arrest at human A549 cells assessed as accumulation at S phase at 2 uM after 48 hrs by propidium iodide-staining-based FACS flow cytometric analysis (reference value: 4.48%). It is filed as functional. For orientation: A flow cytometer gives signals particle by particle.
Test [8] has as its system A549. Description: Cell cycle arrest at human A549 cells assessed as accumulation at G2/M phase at 2 uM after 48 hrs by propidium iodide-staining-based FACS flow cytometric analysis (reference value: 13.17%). The class given is functional.
Test [9] concerns A549. Description: Cell cycle arrest at human A549 cells assessed as accumulation at sub G1 phase at 2 uM after 48 hrs by propidium iodide-staining-based FACS flow cytometric analysis (reference value: 1.02%). The class given is functional.
Test [10] deals with A549. Description: Induction of apoptosis in human A549 cells assessed as DNA fragmentation at 2 uM after 48 hrs by agarose gel electrophoresis. It is filed as functional, cell-based. Summed up:
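A549 cells (1×10^6) seeded in six-well plates for 24 h, then exposed to 2 µM compound or roscovitine for 48 h and pelleted. Lysate treated with SDS and RNase-A (2 h, 56 °C), then proteinase K (2 h, 37 °C). DNA precipitated with ammonium acetate/cold ethanol, dissolved in TE, and laddering resolved on 2% agarose gel against a 50 bp marker.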

Test [11] has as its system A549. Description: Cell cycle arrest at human A549 cells assessed as accumulation at G0/G1 phase at 2 uM after 48 hrs by propidium iodide-staining-based FACS flow cytometric analysis (reference value: 81.33%). It is filed as functional.

Active and inactive are the calls of the source. The rule behind the calls is not given here.

With `COc1ccc(-c2cc(C(=O)Nc3nc4ccc(OC)cc4s3)nc3cc(-c4ccccc4)nn23)cc1`, the IC50 worked out at 19.1 µM in test [1]; 7.58 µM in test [2]; 24.5 µM in test [3]; 38.3 µM in test [4]; 17.4 µM in [5].

Consider `CC[C@H](CO)Nc1nc(NCc2ccccc2)c2ncn(C(C)C)c2n1` [SELICICLIB], for which the “fold change (FC)” value in test [6] came to 4. Moreover, the IC50 in test [1] stood at 3.98 µM; in test [2], 1.9 µM; in [3], 1.81 µM; in [4], 2.88 µM; in [5] it was 2.18 µM. For the same molecule, the Activity is listed as 5.26% in test [7], 40.69% in test [8], 7.3% in test [9] and 46.75% in test [11]. For the same molecule, the result in test [10] was Active.

`COc1cc(-c2cc(C(=O)Nc3nc4cc(C)c(C)cc4s3)nc3cc(-c4ccccc4)nn23)cc(OC)c1OC`: the IC50 in test [1] worked out at 2.29 µM; in test [2], 3.71 µM; in test [3], 8.91 µM; in test [4], 3.8 µM; in [5] it was 2.34 µM.

As for `COc1ccc2nc(NC(=O)c3cc(-c4ccc(F)cc4)n4nc(-c5ccccc5)cc4n3)sc2c1`, the half-inhibitory concentration (IC50) in test [1] turned out to be 24.5 µM; in test [2] it was 15.4 µM; in test [3], 17.3 µM; in test [4] it was 26.3 µM; in [5], 24 µM.

As to `COc1ccc(-c2cc(C(=O)Nc3nc4ccccc4s3)nc3cc(-c4ccccc4)nn23)cc1OC`, the IC50 in test [1] was 14.7 µM; in test [2], 19.1 µM; in test [3], 8.91 µM; in test [4], 7.94 µM; in test [5], 5.49 µM.

Turning to `O=C(Nc1nc2ccc(F)cc2s1)c1cc(-c2ccc(F)cc2)n2nc(-c3ccccc3)cc2n1`, the IC50 in [1] worked out at 22.9 µM; in test [2], 22.9 µM; in test [3] it was 29.5 µM; in [4], 35.5 µM; in test [5] it was 14.8 µM.

Consider `COc1ccc(-c2cc(C(=O)Nc3nc4cc(C)c(C)cc4s3)nc3cc(-c4ccccc4)nn23)cc1`, for which the IC50 in test [1] stood at 19.7 µM; in test [2], 12.3 µM; in test [3], 14.1 µM; in test [4] it was 22.4 µM; in test [5] it was 13.2 µM.

In the case of `COc1ccc(-c2cc(C(=O)Nc3nc4ccc(Cl)cc4s3)nc3cc(-c4ccccc4)nn23)cc1OC`, the IC50 in [1] stood at 6.91 µM; in [2], 9.33 µM; in test [3], 9.12 µM; in test [4] it was 7.76 µM; in test [5], 6.16 µM.

As for `COc1ccc(-c2cc(C(=O)Nc3nc4cc(C)c(C)cc4s3)nc3cc(-c4ccccc4)nn23)cc1OC`, the IC50 in test [1] is 2.51 µM; in test [2], 6.91 µM; in test [3], 6.76 µM; in test [4], 8.7 µM; in test [5], 2.95 µM.

In the case of `Cc1cc2nc(NC(=O)c3cc(-c4ccc(F)cc4)n4nc(-c5ccccc5)cc4n3)sc2cc1C`, the IC50 in test [1] amounted to 17 µM; in test [2], 12.9 µM; in test [3], 18.2 µM; in test [4], 33 µM; in [5], 12.6 µM.

In the case of `COc1ccc(-c2cc(C(=O)Nc3nc4ccc(F)cc4s3)nc3cc(-c4ccccc4)nn23)cc1`, the IC50 in test [1] came out at 35.5 µM; in test [2], 31.4 µM; in test [3] it was 41.7 µM; in test [4], 39.3 µM; in test [5] it was 11.7 µM.

As for `COc1cc(-c2cc(C(=O)Nc3nc4ccc(Cl)cc4s3)nc3cc(-c4ccccc4)nn23)cc(OC)c1OC`, the IC50 came out at 30.2 µM in [1]; 38.9 µM in [2]; 22.4 µM in test [3]; 41.7 µM in test [4]; 18.2 µM in test [5].

As to `COc1cc(-c2cc(C(=O)Nc3nc4ccc(F)cc4s3)nc3cc(-c4ccccc4)nn23)cc(OC)c1OC`, the IC50 amounted to 27.5 µM in test [1]; 25.7 µM in [2]; 25.1 µM in test [3]; 32.4 µM in test [4]; 22.4 µM in test [5].

For `O=C(Nc1nc2ccc(Cl)cc2s1)c1cc(-c2ccc(F)cc2)n2nc(-c3ccccc3)cc2n1`, the IC50 in test [1] was 19.8 µM; in test [2], 17.6 µM; in [3], 9.77 µM; in [4], 13.8 µM; in test [5], 6.6 µM.

On to `COc1ccc2nc(NC(=O)c3cc(-c4cc(OC)c(OC)c(OC)c4)n4nc(-c5ccccc5)cc4n3)sc2c1`, for which the IC50 worked out at 2.95 µM in [1]; 3.98 µM in test [2]; 8.7 µM in test [3]; 5.24 µM in [4]; 2.81 µM in test [5].

For `COc1ccc(-c2cc(C(=O)Nc3nc4ccc(F)cc4s3)nc3cc(-c4ccccc4)nn23)cc1OC`, the IC50 in [1] amounted to 22.4 µM; in test [2] it was 18.6 µM; in test [3] it was 8.31 µM; in test [4], 8.12 µM; in [5], 6.91 µM.

For the molecule `COc1ccc(-c2cc(C(=O)Nc3nc4ccc(Cl)cc4s3)nc3cc(-c4ccccc4)nn23)cc1`, the IC50 in test [1] turned out to be 4.89 µM; in test [2] it was 5.88 µM; in test [3], 5.88 µM; in test [4], 7.24 µM; in test [5], 3.09 µM.

On to `COc1ccc(-c2cc(C(=O)Nc3nc4ccccc4s3)nc3cc(-c4ccccc4)nn23)cc1`, for which the IC50 amounted to 2.23 µM in test [1]; 2.95 µM in test [2]; 4.67 µM in test [3]; 1.69 µM in [4]; 1.54 µM in [5].

For the molecule `COc1ccc2nc(NC(=O)c3cc(-c4ccc(OC)c(OC)c4)n4nc(-c5ccccc5)cc4n3)sc2c1`, the IC50 in test [1] came to 18.7 µM; in test [2], 14 µM; in test [3] it was 11 µM; in test [4], 13.3 µM; in test [5], 15.8 µM.

What is called IC50 is the concentration at which inhibition is half-maximal. Read a low IC50 as inhibition by little substance.

The record behind these values is ChEMBL document CHEMBL2384939, “Synthesis of pyrazolo[1,5-a]pyrimidine linked aminobenzothiazole conjugates as potential anticancer agents” (Bioorg Med Chem Lett, 2013).
